SMILES strings stand for the structures. Activity calls are given as the source filed them. No cut-off for these calls is given here. A value given as a limit tells only on which side of the number the result lay.

The values that follow come from ChEMBL document CHEMBL3045750, “New class of algicidal compounds and fungicidal activities derived from a chromene amide of Amyris texana” (2010).

For assay [1], the system named is Botrytis cinerea. As to the kind of experiment: Fungicidal activity against Botryotinia fuckeliana assessed as growth inhibition at 10 to 100 uM after 72 hr by microbioassay. It counts as functional, organism-based. Put shortly: (§1)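 Botrytis cinerea tested in a 96-well dose-response microbioassay alongside other fungal strains, after compounds were first screened by TLC bioautography against C. fragariae. Three concentrations were used (1.0, 10.0, 100.0 μM), with captan as positive standard. Growth inhibition was read 72 h after treatment.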

The subject of assay [2] is Colletotrichum fragariae. As to the kind of experiment: Antifungal activity against Colletotrichum fragariae by TLC bioautography. It counts as functional, organism-based.
Assay [3] deals with Lactuca sativa. Description: Phytotoxic activity against Lettuce cv. Iceberg (lettuce) at 0.1 to 1000 uM. It is filed as functional, organism-based. In outline: (§2)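 Germination phytotoxicity assay on lettuce (Lactuca sativa cv. Iceberg, dicot) and bent grass (Agrostis stolonifera cv. Pencross, monocot), with compounds tested across 0.1-1000 μM. Inhibition was scored visually on a 1-5 scale, where 1 is no inhibition and 5 is complete inhibition of germination.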

The test system of assay [4] is Agrostis stolonifera. As to the kind of experiment: Phytotoxic activity against Agrostis stolonifera var. Penncross at 0.1 to 1000 uM. It is filed as functional, organism-based. Put shortly:
as §2

Assay [5] deals with Botrytis cinerea. As to the kind of experiment: Fungicidal activity against Botryotinia fuckeliana assessed as growth inhibition at 100 uM after 72 hr by microbioassay. It counts as functional. Particulars: read-out: GI. Put shortly: as §1
Assay [6] concerns Cucumis sativus. As to the kind of experiment: Phytotoxic activity against Cucumis sativus (cucumber) cotyledon disks assessed as electrolyte leakage. It is filed as functional, organism-based.

In the case of `O=C1C2CC=CCC2C(=O)N1SC(Cl)(Cl)Cl` (stereo unspecified), the “growth inhibition (GI)” value in assay [1] was “Active”.
In the case of `COC(=O)CCc1ccc2c(c1)C=CC(C)(C)O2`, the outcome in assay [2] was Active.
Turning to `CC(C)NCc1ccc2c(c1)OC(C)(C)C=C2`, the outcome in assay [2], in assay [3] and in assay [4] was inactive.
As for `C#CC(C)(C)Oc1ccc(CCC(=O)OC)cc1`, the result in assay [2] was Active.
Regarding `COC(=O)c1ccc2c(c1)OC(C)(C)C=C2`, the inhibition of growth at 100 µM in assay [5] was above 50%. The outcome in assay [2] was Active.
Take `CC(C)NCc1cccc2c1C=CC(C)(C)O2`: the result in assay [2], in assay [3] and in assay [4] was inactive.
`CC1(C)C=Cc2cc(CCN)ccc2O1`: the outcome in assay [2], in assay [3] and in assay [4] was inactive.
Consider `CC1(C)C=Cc2ccc(CO)cc2O1`, for which the inhibition of growth at 100 µM in assay [5] was above 50%. For the same compound, the result in assay [2] was Active.
Regarding `C#CC(C)(C)Oc1ccc(C(=O)OC)cc1`, the outcome in assay [2] was Active.
For the compound `COC(=O)Cc1ccc2c(c1)C=CC(C)(C)O2`, the inhibition of growth at 100 µM in assay [5] was 30%. The outcome in assay [2] was Active. The result in assay [3] and in assay [4] was inactive.
For `COC(=O)CCc1ccc(O)cc1`, the outcome in assay [2] was Active.
For the compound `COc1cc(CCNC(C)C)cc2c1OC(C)(C)C=C2`, the result in assay [2], in assay [3] and in assay [4] was inactive.
Turning to `CC(C)NCc1ccc2c(c1)C=CC(C)(C)O2`, the result in assay [2], in assay [3] and in assay [4] was inactive.
For the compound `COC(=O)c1ccc2c(c1)C=CC(C)(C)O2`, the inhibition of growth at 100 µM in assay [5] was above 50%. Besides, in assay [2], the outcome was Active.
For the compound `CC1(C)C=Cc2c(CO)cccc2O1`, in assay [2], the outcome was Active.
As to `COC(=O)c1cccc2c1C=CC(C)(C)O2`, the inhibition of growth at 100 µM in assay [5] is above 50%. Also, the outcome in assay [2] was Active.
In the case of `CNCCc1ccc2c(c1)C=CC(C)(C)O2`, the result in assay [2], in assay [3] and in assay [4] was inactive.
For the compound `CC(C)NCCCc1ccc2c(c1)C=CC(C)(C)O2`, the outcome in assay [2], in assay [3] and in assay [4] was inactive.
With `CC1(C)C=Cc2cc(CCCO)ccc2O1`, in assay [5], the inhibition of growth at 100 µM is above 50%. Also, in assay [2], the result was Active.
`CCOC(=O)Cc1cc2c(c(OC)c1)OC(C)(C)C=C2`: the outcome in assay [2] was Active.
Take `CC(C)NCCc1ccc2c(c1)C=CC(C)(C)O2`: the result in assay [6], in assay [2], in assay [3] and in assay [4] was inactive.
As to `C#CC(C)(C)Oc1cccc(C(=O)OC)c1`, the outcome in assay [2] was Active.
Take `C#CC(C)(C)Oc1ccc(CC(=O)OCC)cc1OC`: in assay [2], the result was Active.
Still for that read-out and setting: the same measure for `COc1cc(CCO)cc2c1OC(C)(C)C=C2`: “Active”.
As to `CC1(C)C=Cc2cc(CCO)ccc2O1`, in assay [5], the inhibition of growth at 100 µM was above 50%. In addition, the result in assay [6], in assay [3] and in assay [4] was inactive. In addition, in assay [2], the result was Active.
As for `CC1(C)C=Cc2cc(CO)ccc2O1` [EULATACHROMENE], the inhibition of growth at 100 µM in assay [5] is 30%. For the same compound, the outcome in assay [6] was inactive. For the same compound, the outcome in assay [2] was Active.
For `C#CC(C)(C)Oc1ccc(CC(=O)OC)cc1`, the outcome in assay [2] was Active.
On to `CC(C)CC(=O)N(C)CCc1ccc2c(c1)C=CC(C)(C)O2`, for which the inhibition of growth at 100 µM in assay [5] worked out at 80%. The result in assay [3] and in assay [4] was inactive.
